{
  "source": "PubChem BioAssay",
  "note": "Activity calls are given as the source filed them.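 The calls were made as follows, unless noted: active = calcium signal cut by more than 3 SD below the full-agonist control yet still positive, in both repeats and the earlier primary screen; inactive = the rest.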",
  "data": [
    {"system": "TRPC4 beta (transient receptor potential cation channel C4), mouse", "test": "potentiation of DAMGO EC20 TRPC4 response – cell-based, Fluo-4, HEK293 TRPC4beta/mu-opioid, confirmation (AID 2555;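 active = primary screen hit whose calcium fluorescence ratio, in both repeats, exceeds the weak agonist control mean by 3 SD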)", "conditions": "DAMGO EC20, Fluo-4 calcium flux, at 10 µM; hits give high values", "values": [
      {"smiles": "CN1CCN(S(=O)(=O)c2ccc(Br)c3ccccc23)CC1", "outcome": "inactive"},
      {"smiles": "CC(C)(C)C(=O)NCCCc1nc2ccccc2n1CCCOc1ccc(Cl)cc1", "outcome": "inactive"},
      {"smiles": "CCN(CC)c1ccc(CNc2nc3ccccc3n2CCN2CCCCC2)cc1", "outcome": "inactive"},
      {"smiles": "O=[N+]([O-])c1ccc(S(=O)(=O)NCCCc2ccccc2)cc1", "outcome": "inactive"},
      {"smiles": "CC(=O)c1ccc(OCC(O)CN2CCN(S(=O)(=O)c3c(C)cc(C)cc3C)CC2)cc1", "note": "(stereo not given)", "potentiation": "23% (active)"},
      {"smiles": "CC(=O)c1ccc(N2CCN(c3ccc(S(=O)(=O)NCCCN(C)C)cc3[N+](=O)[O-])CC2)cc1", "potentiation": "19% (active)"},
      {"smiles": "C=CCn1c(SCCN2CCCCC2)nc2c1c(=O)[nH]c(=O)n2C", "potentiation": "16% (active)"},
      {"smiles": "CCCN(C(=O)COC(=O)C12CCC(=O)N1c1ccccc1S2)c1c(N)n(Cc2ccccc2)c(=O)[nH]c1=O", "note": "(stereo not given)", "outcome": "inactive"},
      {"smiles": "Cc1cc(C(=O)CN2C(=O)C(=O)N(CC(C)C)C2=O)c(C)n1-c1ccccc1F", "outcome": "inactive"},
      {"smiles": "C/C(=N\\NC(=O)COc1ccc(C)cc1C(C)C)c1ccc(-n2ccnc2)cc1", "outcome": "inactive"},
      {"smiles": "COc1cc(/C=C2\\C(=O)ON=C2c2ccccc2)cc(Cl)c1O", "outcome": "inactive"},
      {"smiles": "CN(CC(=O)Nc1ccc(F)cc1)C(=O)COC(=O)C1CCN(c2ccc(C(F)(F)F)cn2)CC1", "outcome": "inactive"},
      {"smiles": "CCCN(CCC)CCCNC(=O)c1cc2c(=O)n(C)c3ccccc3c2n1C", "outcome": "inactive"},
      {"smiles": "COc1ccccc1CC(=O)N1CCN(S(=O)(=O)c2ccccc2)CC1", "potentiation": "24% (active)"},
      {"smiles": "O=C(COc1ccccc1)NC1CCCCCCC1", "potentiation": "33% (active)"},
      {"smiles": "O=C(CC1C(=O)NCCN1C(=O)Nc1ccccc1)Nc1cc(Cl)cc(Cl)c1", "note": "(stereo not given)", "potentiation": "15% (active)"},
      {"smiles": "COc1ccc(NS(=O)(=O)c2cccc(C(=O)N3CCN(Cc4cc(OC)ccc4OC)CC3)c2)cc1", "outcome": "inactive"},
      {"smiles": "Cc1ccc(C(=O)c2no[n+]([O-])c2C(=O)c2ccc(C)cc2)cc1", "potentiation": "89% (active)"},
      {"smiles": "O=C(NC1CCCC1)c1cc2ccccc2o1", "potentiation": "14% (active)"},
      {"smiles": "COc1ccc(-n2cc(CNCc3cccnc3)c(-c3cccc(F)c3)n2)cc1", "outcome": "inactive"},
      {"smiles": "CN1CCCN(Cc2cccc3ccccc23)CC1", "outcome": "inactive"}
    ]},
    {"target": "Short transient receptor potential channel 4 (Mus musculus) (UniProt Q9QUQ5)", "sequence (Q9QUQ5 whole entry, looked up)": "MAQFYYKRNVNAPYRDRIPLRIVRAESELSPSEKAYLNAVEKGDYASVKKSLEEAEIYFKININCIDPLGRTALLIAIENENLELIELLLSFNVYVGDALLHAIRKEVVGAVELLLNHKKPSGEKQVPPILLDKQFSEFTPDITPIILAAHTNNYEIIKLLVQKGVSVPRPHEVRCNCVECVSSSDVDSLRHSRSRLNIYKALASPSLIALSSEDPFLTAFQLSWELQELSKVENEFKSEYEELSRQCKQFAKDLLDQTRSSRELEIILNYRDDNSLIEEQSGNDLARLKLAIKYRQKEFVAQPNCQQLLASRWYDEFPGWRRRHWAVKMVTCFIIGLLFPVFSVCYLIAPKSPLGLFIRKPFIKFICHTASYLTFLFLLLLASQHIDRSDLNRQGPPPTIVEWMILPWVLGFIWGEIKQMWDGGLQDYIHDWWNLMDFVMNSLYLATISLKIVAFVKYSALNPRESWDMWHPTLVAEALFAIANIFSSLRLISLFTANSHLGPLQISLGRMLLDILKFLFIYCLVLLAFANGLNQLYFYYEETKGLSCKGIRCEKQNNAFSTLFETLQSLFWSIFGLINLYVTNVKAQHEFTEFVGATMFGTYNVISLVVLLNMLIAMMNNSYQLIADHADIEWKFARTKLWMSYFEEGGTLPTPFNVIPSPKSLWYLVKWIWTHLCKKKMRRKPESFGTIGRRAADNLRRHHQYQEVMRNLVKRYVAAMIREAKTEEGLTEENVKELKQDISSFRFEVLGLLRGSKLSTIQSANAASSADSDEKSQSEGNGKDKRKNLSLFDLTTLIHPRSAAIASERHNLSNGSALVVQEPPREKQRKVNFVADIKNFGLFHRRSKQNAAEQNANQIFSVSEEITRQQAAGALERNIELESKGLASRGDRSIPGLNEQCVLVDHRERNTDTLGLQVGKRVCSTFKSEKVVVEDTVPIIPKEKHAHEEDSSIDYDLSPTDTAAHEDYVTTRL", "test": "blockers of DAMGO-evoked TRPC4 calcium flux – cell-based, Fluo4, HEK293 TRPC4beta/mu-opioid, confirmation (AID 2636)", "conditions": "at 10 µM; hits give high values", "in_short": "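Timing: Dye 45 min at room temperature, compound 110 s, submaximal DAMGO 110 s | Assay system: HEK293 stable line with TRPC4beta plus mu-opioid receptor | Repeats: Two replicates | Technique: Fluo4 calcium flux fluorescence, kinetic read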", "values": [
      {"smiles": "CC(C)C(=O)N1CCN(c2nc(-c3ccccc3)c3c(c2C#N)CCCC3)CC1", "outcome": "inactive"},
      {"smiles": "CC(=O)n1cc([C@@H]2C=C(C(=O)NCc3ccccc3)O[C@H](OCc3ccc(CO)cc3)C2)c2ccccc21", "outcome": "inactive"},
      {"smiles": "CCN1CCN(c2nc(N)c([N+](=O)[O-])c(Nc3ccc(C)c(C)c3)n2)CC1", "outcome": "inactive"},
      {"smiles": "CN1/C(=C\\C=[N+](C)c2ccccc2)C(C)(C)c2ccccc21", "outcome": "inactive"},
      {"smiles": "COc1cc(NC(=O)C(C)Oc2ccccc2)cc(OC)c1", "note": "(stereo not given)", "outcome": "inactive"},
      {"smiles": "CCCCc1ccc(NC(=O)CSc2nnc(C)c(=O)n2N)cc1", "outcome": "inactive"},
      {"smiles": "O=C(COc1ccc(Br)cc1Cl)c1ccc[nH]1", "inhibition": "89% (active)"},
      {"smiles": "Clc1cc(/C=N\\NC2=NCCN2)cc(Cl)n1", "outcome": "inactive"},
      {"smiles": "Cc1cc(OCC(=O)N2CCCC2)cc(C)c1Cl", "outcome": "inactive"},
      {"smiles": "CCOC(=O)CC(NS(=O)(=O)c1ccc(OC)c(C)c1)c1cccc([N+](=O)[O-])c1", "note": "(stereo not given)", "outcome": "inactive"},
      {"smiles": "O=C(COc1coc(CN2CCN(c3ccccc3F)CC2)cc1=O)Nc1ccccc1", "outcome": "inactive"},
      {"smiles": "CN(C)CCCNC(=O)/C=C/c1ccc(OCc2c(F)cccc2Cl)cc1", "outcome": "inactive"},
      {"smiles": "CC(C)c1cccc(OCCCCN(C)C)c1", "outcome": "inactive"},
      {"smiles": "CNc1oc(-c2ccccc2Cl)nc1P(=O)(c1ccccc1)c1ccccc1", "outcome": "inactive"},
      {"smiles": "Cc1ccc(C(=O)C[n+]2cccc3cc(C)ccc32)cc1", "outcome": "inactive"},
      {"smiles": "CCCN1CCN(C(=S)NCc2ccc(Cl)cc2)CC1", "outcome": "inactive"},
      {"smiles": "CC(=O)Nc1nc(-c2ccc3c(c2)CCN3C(=O)C2CC2)c(C)s1", "outcome": "inactive"},
      {"smiles": "COC(=O)c1ccccc1NC(=O)CCC(=O)N1CC(C)Oc2ccc(C)cc21", "note": "(stereo not given)", "inhibition": "75% (active)"},
      {"smiles": "CN1CCN(S(=O)(=O)c2ccc(Br)c3ccccc23)CC1", "outcome": "inactive"},
      {"smiles": "CC(C)(C)C(=O)NCCCc1nc2ccccc2n1CCCOc1ccc(Cl)cc1", "outcome": "inactive"},
      {"smiles": "CCN(CC)c1ccc(CNc2nc3ccccc3n2CCN2CCCCC2)cc1", "outcome": "inactive"},
      {"smiles": "O=[N+]([O-])c1ccc(S(=O)(=O)NCCCc2ccccc2)cc1", "outcome": "inactive"},
      {"smiles": "CC(=O)c1ccc(OCC(O)CN2CCN(S(=O)(=O)c3c(C)cc(C)cc3C)CC2)cc1", "note": "(stereo not given)", "outcome": "inactive"},
      {"smiles": "CC(=O)c1ccc(N2CCN(c3ccc(S(=O)(=O)NCCCN(C)C)cc3[N+](=O)[O-])CC2)cc1", "outcome": "inactive"},
      {"smiles": "C=CCn1c(SCCN2CCCCC2)nc2c1c(=O)[nH]c(=O)n2C", "outcome": "inactive"},
      {"smiles": "CCCN(C(=O)COC(=O)C12CCC(=O)N1c1ccccc1S2)c1c(N)n(Cc2ccccc2)c(=O)[nH]c1=O", "note": "(stereo not given)", "inhibition": "52% (active)"},
      {"smiles": "Cc1cc(C(=O)CN2C(=O)C(=O)N(CC(C)C)C2=O)c(C)n1-c1ccccc1F", "outcome": "inactive"},
      {"smiles": "C/C(=N\\NC(=O)COc1ccc(C)cc1C(C)C)c1ccc(-n2ccnc2)cc1", "outcome": "inactive"},
      {"smiles": "COc1cc(/C=C2\\C(=O)ON=C2c2ccccc2)cc(Cl)c1O", "inhibition": "76% (active)"},
      {"smiles": "CN(CC(=O)Nc1ccc(F)cc1)C(=O)COC(=O)C1CCN(c2ccc(C(F)(F)F)cn2)CC1", "inhibition": "70% (active)"},
      {"smiles": "CCCN(CCC)CCCNC(=O)c1cc2c(=O)n(C)c3ccccc3c2n1C", "outcome": "inactive"},
      {"smiles": "COc1ccccc1CC(=O)N1CCN(S(=O)(=O)c2ccccc2)CC1", "outcome": "inactive"},
      {"smiles": "O=C(COc1ccccc1)NC1CCCCCCC1", "outcome": "inactive"},
      {"smiles": "O=C(CC1C(=O)NCCN1C(=O)Nc1ccccc1)Nc1cc(Cl)cc(Cl)c1", "note": "(stereo not given)", "outcome": "inactive"},
      {"smiles": "COc1ccc(NS(=O)(=O)c2cccc(C(=O)N3CCN(Cc4cc(OC)ccc4OC)CC3)c2)cc1", "outcome": "inactive"},
      {"smiles": "Cc1ccc(C(=O)c2no[n+]([O-])c2C(=O)c2ccc(C)cc2)cc1", "outcome": "inactive"},
      {"smiles": "O=C(NC1CCCC1)c1cc2ccccc2o1", "outcome": "inactive"},
      {"smiles": "COc1ccc(-n2cc(CNCc3cccnc3)c(-c3cccc(F)c3)n2)cc1", "outcome": "inactive"},
      {"smiles": "CN1CCCN(Cc2cccc3ccccc23)CC1", "outcome": "inactive"}
    ]}
  ]
}
